Measurements reported in paper PMC6468299 (Nucleic Acids Research, 2019).
Marks after values point to notes of the source that are not given here.

Experiments:
[1] = target: T1, human mitochondrial DNA polymerase γ (Pol-γ exo-mutant) (Homo sapiens, UniProt P54098, D198A/E200A); assay: Pol-γ primer extension; format: biochemical
T1 sequence (P54098 26-1239 D198A/E200A limits assumed): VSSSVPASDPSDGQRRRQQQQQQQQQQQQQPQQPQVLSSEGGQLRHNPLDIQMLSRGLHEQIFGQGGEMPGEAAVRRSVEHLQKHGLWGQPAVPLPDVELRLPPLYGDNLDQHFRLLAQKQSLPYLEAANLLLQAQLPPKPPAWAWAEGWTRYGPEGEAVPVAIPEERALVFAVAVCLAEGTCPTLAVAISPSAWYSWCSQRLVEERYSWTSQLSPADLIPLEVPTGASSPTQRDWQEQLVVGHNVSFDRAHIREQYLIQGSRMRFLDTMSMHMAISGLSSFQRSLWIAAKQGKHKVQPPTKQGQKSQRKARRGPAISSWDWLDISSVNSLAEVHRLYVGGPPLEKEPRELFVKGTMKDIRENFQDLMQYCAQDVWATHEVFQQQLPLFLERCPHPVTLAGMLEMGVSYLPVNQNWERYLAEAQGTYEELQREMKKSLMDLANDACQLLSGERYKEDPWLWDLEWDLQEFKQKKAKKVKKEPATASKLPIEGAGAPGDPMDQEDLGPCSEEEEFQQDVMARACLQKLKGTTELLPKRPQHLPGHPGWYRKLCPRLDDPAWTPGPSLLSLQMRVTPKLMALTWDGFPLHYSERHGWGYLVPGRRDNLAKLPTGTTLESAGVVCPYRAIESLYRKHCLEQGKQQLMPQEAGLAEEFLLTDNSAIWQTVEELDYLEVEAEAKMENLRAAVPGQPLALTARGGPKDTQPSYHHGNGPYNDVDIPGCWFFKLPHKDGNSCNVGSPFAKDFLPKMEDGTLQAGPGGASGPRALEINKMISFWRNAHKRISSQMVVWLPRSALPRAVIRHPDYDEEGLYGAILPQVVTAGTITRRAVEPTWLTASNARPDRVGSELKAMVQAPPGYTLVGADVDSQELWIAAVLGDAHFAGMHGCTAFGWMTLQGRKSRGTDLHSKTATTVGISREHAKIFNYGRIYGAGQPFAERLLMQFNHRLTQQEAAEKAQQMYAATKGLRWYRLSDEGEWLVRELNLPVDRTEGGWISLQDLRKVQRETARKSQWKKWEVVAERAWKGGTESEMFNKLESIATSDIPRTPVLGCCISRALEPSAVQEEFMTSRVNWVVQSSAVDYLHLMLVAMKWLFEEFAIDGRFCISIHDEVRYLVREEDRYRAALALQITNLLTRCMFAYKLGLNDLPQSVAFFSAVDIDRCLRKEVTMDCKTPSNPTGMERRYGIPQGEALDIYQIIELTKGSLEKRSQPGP
Summary of the method: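 Exonuclease-deficient human Pol-γ (40 units) was used with 100 nM DNA template and 100 nM Atto-425-labelled 14-mer DNA primer. Substrate was 1 mM dNTP or 2′-F-NTP, or mixtures 100:1 to 1:100 (1:1 both 1 mM). Products were separated by fluorescence IEX-HPLC (ex 436/em 485 nm) at pH 11. Products under 1.0% peak area were called not detected.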

DNA polymerase γ (Pol-γ) = target: T2, DNA polymerase γ (Pol-γ) (Homo sapiens, UniProt P54098); assay: DNA polymerase inhibition assay, Pol-γ; format: biochemical; settings: 1 h, 3H-dTTP incorporation
T2 sequence (P54098 1-1239): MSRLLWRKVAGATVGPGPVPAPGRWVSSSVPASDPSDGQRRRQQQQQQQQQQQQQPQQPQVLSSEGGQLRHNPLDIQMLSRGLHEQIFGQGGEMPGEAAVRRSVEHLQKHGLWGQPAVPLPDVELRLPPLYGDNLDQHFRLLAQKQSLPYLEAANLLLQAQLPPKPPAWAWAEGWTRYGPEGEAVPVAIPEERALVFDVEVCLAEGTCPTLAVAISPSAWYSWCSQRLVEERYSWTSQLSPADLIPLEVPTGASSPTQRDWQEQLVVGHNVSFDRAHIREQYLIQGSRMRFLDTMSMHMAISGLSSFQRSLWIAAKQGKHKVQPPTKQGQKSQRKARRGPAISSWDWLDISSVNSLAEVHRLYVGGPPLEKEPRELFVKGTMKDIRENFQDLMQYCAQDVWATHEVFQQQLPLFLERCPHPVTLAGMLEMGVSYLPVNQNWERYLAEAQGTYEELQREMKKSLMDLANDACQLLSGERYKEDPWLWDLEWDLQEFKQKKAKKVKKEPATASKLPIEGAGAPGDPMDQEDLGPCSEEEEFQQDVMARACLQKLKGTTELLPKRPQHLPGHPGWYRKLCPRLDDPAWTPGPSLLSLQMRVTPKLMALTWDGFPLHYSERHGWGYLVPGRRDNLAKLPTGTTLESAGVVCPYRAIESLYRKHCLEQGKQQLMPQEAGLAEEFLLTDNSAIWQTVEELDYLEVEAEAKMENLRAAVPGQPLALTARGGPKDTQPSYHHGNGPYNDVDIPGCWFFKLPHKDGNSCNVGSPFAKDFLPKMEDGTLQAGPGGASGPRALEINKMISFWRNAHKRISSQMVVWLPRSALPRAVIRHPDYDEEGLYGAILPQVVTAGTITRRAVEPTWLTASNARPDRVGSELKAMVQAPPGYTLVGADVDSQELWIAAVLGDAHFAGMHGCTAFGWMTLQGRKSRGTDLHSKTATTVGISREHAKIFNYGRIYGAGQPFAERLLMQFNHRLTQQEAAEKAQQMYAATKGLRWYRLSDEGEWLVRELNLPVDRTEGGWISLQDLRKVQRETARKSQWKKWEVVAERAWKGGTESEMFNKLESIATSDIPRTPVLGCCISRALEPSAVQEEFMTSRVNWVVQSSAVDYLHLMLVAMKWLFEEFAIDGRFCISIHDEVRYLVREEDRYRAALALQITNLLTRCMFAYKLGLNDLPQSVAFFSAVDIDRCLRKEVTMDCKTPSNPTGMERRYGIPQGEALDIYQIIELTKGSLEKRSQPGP
Summary of the method: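 Reactions contained 25 μM each dATP/dCTP/dGTP, 25 nM TTP plus 1 μCi ³H-TTP, 160 nM template/primer, and serially diluted test nucleotide (0–200 μM). Incubation was 1 h at 37°C, stopped with TCA (10% final). DNA was precipitated 40 min at 4°C, washed and scintillation-counted; inhibition was taken from reduced radioactivity.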

[2] = tested on: human mitochondrial Pol-γ; settings: absence of endogenous dNTPs; cited from earlier work

Structure (SMILES)	% 2′-F product ([1]; F only)	% Native product ([1]; Native only (no 2′-F-NTP))	% 2′-F product ([1]; Native:F ratio 1:1)	% Native product ([1]; Native:F ratio 1:1)	% 2′-F product ([1]; Native:F ratio 1:10)	% Native product ([1]; Native:F ratio 1:10)	% 2′-F product ([1]; Native:F ratio 1:100)	% Native product ([1]; Native:F ratio 1:100)	IC50 (DNA polymerase γ (Pol-γ))	IC90 (DNA polymerase γ (Pol-γ))	misincorporation frequency relative to the natural dTTP/dNTP [2]
Nc1ncnc2c1ncn2[C@@H]1O[C@H](COP(=O)(O)OP(=O)(O)OP(=O)(O)O)[C@@H](O)[C@H]1F [2′-F-ATP]	94.2^a %	95.9^a %	ND (not detected (integration peak area <1.0%))	96.3^a %	ND (not detected (integration peak area <1.0%))	97.1^a %	17.6^b %	79.8^b %	> 200 µM	> 200 µM	
Nc1ccn([C@@H]2O[C@H](COP(=O)(O)OP(=O)(O)OP(=O)(O)O)[C@@H](O)[C@H]2F)c(=O)n1 [2′-F-CTP]	94.0^a %	97.3^a %	ND (not detected (integration peak area <1.0%))	96.2^a %	4.4^b %	90.6^b %	30.9^b %	64.5^b %	> 200 µM	> 200 µM	
Nc1nc2c(ncn2[C@@H]2O[C@H](COP(=O)(O)OP(=O)(O)OP(=O)(O)O)[C@@H](O)[C@H]2F)c(=O)[nH]1 [2′-F-GTP]	73.9^a %	89.2^a %	ND (not detected (integration peak area <1.0%))	85.0^a %	ND (not detected (integration peak area <1.0%))	88.9^a %	23.7^b %	56.0^b %	> 200 µM	> 200 µM	16%
O=c1ccn([C@@H]2O[C@H](COP(=O)(O)OP(=O)(O)OP(=O)(O)O)[C@@H](O)[C@H]2F)c(=O)[nH]1 [2′-F-UTP]	87.3^a %	83.3^a %	ND (not detected (integration peak area <1.0%))	83.8^a %	2.9^b %	90.0^b %	7.6^b %	80.1^b %	> 200 µM	> 200 µM	0.5%
O=c1[nH]c(=O)n([C@@H]2O[C@H](COP(=O)(O)OP(=O)(O)OP(=O)(O)O)[C@@H](O)[C@@H]2F)cc1I [FIAU-TP, fialuridine triphosphate, reference compound]	94.4^a %	98.3^a %	4.5^b %	91.7^b %	44.0^b %		82.7^b %		1.04 µM	13.4 µM	125%
